Active and inactive are the calls of the source.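 How the source made its calls, unless noted: active means viability at or under a set limit in both replicates, limit being median viability minus 3 SD (cut at about 48% in these data, passing the limit was not always enough); inconclusive means at or under the limit in just one replicate; inactive means at or above the limit in both replicates.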
Assays:
[1] = reduced viability of SK-BR-3 breast cancer cells – cell-based, 24 h, human, pilot screen (AID 572;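 active means viability at or below 10% of carrier control in both of two separate runs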;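 further: compound exposure lasted between 18 and 24 h rather than exactly 24 h; 100% = carrier-treated control wells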); settings: SK-BR-3 viability, CellTiter-Glo luminescence, at 10 µM, stronger effect = lower value
[2] = HUVEC growth inhibition – cell-based, human, primary screen (AID 575;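 active means viability at or below 30% in both replicate assays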;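 further: 100% = median of untreated cell wells with 0.1% DMSO on each plate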); settings: HUVEC proliferation, CellTiter-Glo luminescence, 72 h; at 10 µM; stronger effect = lower value
Outline: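 Assay system: primary human umbilical vein endothelial cells / Buffer or medium: endothelial basal medium with 2% FBS plus growth supplements / Compound dosing: one dose, 10 µM final, 0.1% DMSO / Timing: 72 h treatment at 37 °C / Signal: CTG luminescence / Benchmarks: 32 DMSO-only cell-control wells (high), 32 MePR drug-control wells (low) per plate / Plate: collagen-coated 384-well format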

[3] = H69AR cell proliferation blockers – human, duplicate replicates, primary screen (AID 580); settings: H69AR lung tumor cells viability, ATP luminescence, 72 h; at 10 µM; stronger effect = lower value;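 further: 100% = mean luminescence of untreated wells and 0% = no signal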
[4] = MRP1 drug-resistance reversers in H69AR cells – cell-based, doxorubicin co-treatment, pilot screen (AID 601;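 active means viability loss from added drug above about 55%, and viability with drug at most 40%, in both replicates, limit read from the data, passing the limit was not always enough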); settings: CellTiter-Glo, 72 h, at 10 µM; for differential viability (reversal): stronger effect = higher value
[5] = yeast transport mutant growth inhibition pilot in 384-well plates, post-Golgi transport modulator project (AID 636; in the data active means inhibition above about 31%); settings: absorbance 615 nm, about 18 h, stronger effect = higher value
[6] = growth suppression of yeast trafficking mutant, preliminary HTS, modulators of trafficking downstream of Golgi apparatus project, 1536-format plate, OD 615 nm (AID 637; in the data active means inhibition above about 30%); settings: yeast transport mutant growth, absorbance 615 nm, 18 h; stronger effect = higher value
[7] = H69AR cells + 2 uM doxorubicin, measured here: viability with 2 uM doxorubicin, stronger effect = lower value
[8] = H69AR cells, compound alone cytotoxicity

Compound | viability [1] | viability [2] | viability [3] | differential viability (reversal) ([4]; H69AR cells + 2 uM doxorubicin) | viability [4, 7] | viability [4, 8] | inhibition [5] | inhibition [6]
Cc1[nH]nc2c1C(c1ccc(F)cc1)C1=C(CC(C)(C)CC1=O)N2 (stereo unspecified) | 126% (inactive) | 102% (inactive) | 87.4% (inactive) | -0.39% (inactive) | 87.8% | 87.4% | -5.14% (inactive) | 3.97% (inactive)
Cn1c(=O)c2c(nc(NCCCO)n2Cc2cccc(Br)c2)n(C)c1=O | 91% (inactive) | 104% (inactive) | 85.7% (inactive) | 0.26% (inactive) | 85.4% | 85.7% | -5.73% (inactive) | 3.64% (inactive)
COc1ccc2c(C)nc(Nc3nc(C)cc(C)n3)nc2c1 | 84% (inactive) | 114% (inactive) | 87.3% (inactive) | -6.58% (inactive) | 93.9% | 87.3% | -6.08% (inactive) | 0% (inactive)
CCOc1ccc(-c2nc(C#N)c(NCc3ccc4c(c3)OCO4)o2)cc1 | 68% (inactive) | 58.8% (inactive) | 70.4% (inactive) | 0.795% (inactive) | 69.6% | 70.4% | 1.03% (inactive) | -0.5% (inactive)
O=C(O)CC1Sc2nc3ccccc3n2C1=O (stereo unspecified) | 105% (inactive) | 111% (inactive) | 102% (inactive) | 6.67% (inactive) | 95.4% | 102% | -6.08% (inactive) | -5.27% (inactive)
O=C(C1CCN(S(=O)(=O)c2cnc[nH]2)CC1)N1CCN(c2ncccn2)CC1 | 112% (inactive) | 111% (inactive) | 102% (inactive) | 19.5% (inactive) | 82.8% | 102% | -5.33% (inactive) | 0% (inactive)
O=C(O)CCn1c(=O)c2ccccc2c2ccccc2c1=O | 87% (inactive) | 109% (inactive) | 100% (inactive) | 5.16% (inactive) | 94.8% | 100% | 0.14% (inactive) | -8.06% (inactive)
C=CCNc1nnc(SC2CC(=O)N(c3ccc(OC)cc3)C2=O)s1 (stereo unspecified) | 107% (inactive) | 108% (inactive) | 103% (inactive) | -8.79% (inactive) | 111% | 103% | -1.92% (inactive) | 0.73% (inactive)
COc1ccccc1N1CCN(C(=O)c2cc(-c3ccc(Cl)c(Cl)c3)on2)CC1 | 122% (inactive) | 70.4% (inactive) | 57.9% (inactive) | -6.66% (inactive) | 64.5% | 57.9% | -4.13% (inactive) | -1.82% (inactive)
NC(=O)C1CCN(C(=S)c2cccs2)CC1 | 77% (inactive) | 102% (inactive) | 96.1% (inactive) | 11.5% (inactive) | 84.7% | 96.1% | -8.49% (inactive) | 3.39% (inactive)
C=CCn1c(SCC(=O)Nc2ccccc2OC)nnc1-c1ccccn1 | 84% (inactive) | 92.4% (inactive) | 27.6% (active) | -38.3% (inactive) | 65.9% | 27.6% | -3.78% (inactive) | -4.36% (inactive)
COCC(=O)n1nc(NCc2ccc(OC)cc2)nc1NCc1ccc(OC)cc1 | 116% (inactive) | 105% (inactive) | 99.8% (inactive) | 9.29% (inactive) | 90.5% | 99.8% | 53.3% (active) | 28.6% (inactive)
O=C1c2ccccc2-c2ccc(C(=O)N3CCOCC3)cc21 | 87% (inactive) | 105% (inactive) | 89.7% (inactive) | -2.82% (inactive) | 92.5% | 89.7% | -2.7% (inactive) | 29.4% (inactive)
COCCCNC(=O)CCCn1c(=O)c2ccccc2n(CC(=O)Nc2c(C)cccc2C)c1=O | 99% (inactive) | 97.6% (inactive) | 93.1% (inactive) | 4.87% (inactive) | 88.2% | 93.1% | -1.69% (inactive) | -1.31% (inactive)
CCCC(=O)Nc1ccc(C(=O)O)cc1NC(=O)CCC | 77% (inactive) | 97.3% (inactive) | 96.3% (inactive) | -23% (inactive) | 119% | 96.3% | -3.56% (inactive) | 1.45% (inactive)
CCCN(CC1CC1)C(=O)Nc1ccccc1C | 94% (inactive) | 101% (inactive) | 104% (inactive) | 12.2% (inactive) | 92.2% | 104% | -1.04% (inactive) | -12.9% (inactive)
O=C(O)c1ccccc1Nc1cccc(C(F)(F)F)c1 | 135% (inactive) | 69.6% (inactive) | 88.6% (inactive) | 11.3% (inactive) | 77.3% | 88.6% | -1.3% (inactive) | 2% (inactive)
COCCNC(=O)C(c1cccs1)N(C(=O)Cn1nnc2ccccc21)c1ccccc1 (stereo unspecified) | 97% (inactive) | 107% (inactive) | 97.2% (inactive) | 3.17% (inactive) | 94% | 97.2% | -2.34% (inactive) | -5.9% (inactive)
COc1ccc(-n2ncc3c(NCc4ccc5c(c4)OCO5)ncnc32)cc1 | 92.5% (inactive) | 49.8% (inactive) | 6.44% (active) | -11% (inactive) | 17.4% | 6.44% | -3.55% (inactive) | 3.71% (inactive)

Compound | viability [1] | viability [2] | viability [3] | differential viability (reversal) ([4]; H69AR cells + 2 uM doxorubicin) | viability [4, 7] | viability [4, 8] | inhibition [5] | inhibition [6]
Cc1ccc(C)c(NS(=O)(=O)c2ccc(NC(=O)c3ccco3)cc2)c1 | 72% (inactive) | 78.5% (inactive) | 90.5% (inactive) | -5.62% (inactive) | 96.1% | 90.5% | -8.92% (inactive) | -6.91% (inactive)
O=C(Nc1cc(C(=O)N2CCCC2)ccc1N1CCCC1)c1ccccc1F | 108% (inactive) | 119% (inactive) | 101% (inactive) | 8.93% (inactive) | 92% | 101% | -8.13% (inactive) | -3.64% (inactive)
Cc1nc2ccc(C(=O)O)cc2c2c1CC(C)S2 (stereo unspecified) | 93% (inactive) | 96.8% (inactive) | 90.8% (inactive) | -2.25% (inactive) | 93.1% | 90.8% | -4.93% (inactive) | 0.55% (inactive)
CN(C(=O)C1CCOC1)c1nnc(-c2cccnc2)s1 (stereo unspecified) | 92% (inactive) | 101% (inactive) | 88.5% (inactive) | 4.19% (inactive) | 84.3% | 88.5% | -1.23% (inactive) | 19.4% (inactive)
CCOC(=O)c1cc(-c2ccccc2)sc1N | 129% (inactive) | 71.1% (inactive) | 81.3% (inactive) | 3.5% (inactive) | 77.8% | 81.3% | -6% (inactive) | -2% (inactive)
O=C(NCN1CCCCC1)c1cccnc1 | 134% (inactive) | 102% (inactive) | 106% (inactive) | -0.935% (inactive) | 107% | 106% | -3.9% (inactive) | 6.07% (inactive)
COC(=O)c1ccc(COC(=O)c2c(C)nn(Cc3ccccc3Cl)c2Cl)o1 | 69% (inactive) | 94.6% (inactive) | 86.2% (inactive) | 4.08% (inactive) | 82.1% | 86.2% | -4.38% (inactive) | 3.82% (inactive)
CC(=O)OC[C@H]1O[C@@H](n2ncc(=O)[nH]c2=O)[C@H](OC(C)=O)[C@@H]1OC(C)=O | 103% (inactive) | 84.3% (inactive) | 91.3% (inactive) | 3.12% (inactive) | 88.2% | 91.3% | -0.39% (inactive) | 3.17% (inactive)
CCCn1cnc2c(cnn2-c2ccc(F)cc2)c1=O | 100% (inactive) | 90.9% (inactive) | 98.8% (inactive) | 1.56% (inactive) | 97.3% | 98.8% | -0.78% (inactive) | 0.16% (inactive)
O=C(Nc1cccc(OCC(=O)N2CCOCC2)c1)C1CCCCC1 | 109% (inactive) | 90% (inactive) | 112% (inactive) | -0.43% (inactive) | 112% | 112% | -4.66% (inactive) | 0% (inactive)
Cc1nn(Cc2ccccc2)c2c1C(c1ccncc1)C(C#N)=C(N)O2 (stereo unspecified) | 96% (inactive) | 86% (inactive) | 85% (inactive) | -2.68% (inactive) | 87.7% | 85% | -4.8% (inactive) | -3.27% (inactive)
O=C(CSc1ncn[nH]1)NC1CC2CCC1C2 (stereo unspecified) | 94% (inactive) | 103% (inactive) | 98% (inactive) | -22.4% (inactive) | 120% | 98% | -5.34% (inactive) | -1.82% (inactive)
COc1ccc(C(O)C(CN2CCOCC2)c2ccccc2)cc1F (stereo unspecified) | 107% (inactive) | 109% (inactive) | 103% (inactive) | 4.89% (inactive) | 97.8% | 103% | -0.26% (inactive) | 1.64% (inactive)
COc1ccccc1-c1nc2n(n1)C(c1ccc(Cl)cc1)C(C(N)=O)=C(C)N2 (stereo unspecified) | 126% (inactive) | 89.8% (inactive) | 83.5% (inactive) | -4.36% (inactive) | 87.9% | 83.5% | -0.91% (inactive) | -3.61% (inactive)
CN1C(=O)c2c(sc3c2CCCC3)NC1c1ccccc1O (stereo unspecified) | 72% (inactive) | 68.7% (inactive) | 93.2% (inactive) | -2.01% (inactive) | 95.2% | 93.2% | -3.97% (inactive) | -0.81% (inactive)
CC(NCCc1ccc(O)cc1)C(O)c1ccc(O)cc1 (stereo unspecified) | 99% (inactive) | 101% (inactive) | 99.4% (inactive) | 7.11% (inactive) | 92.3% | 99.4% | -2.73% (inactive) | 0.67% (inactive)
CC(C)(C)c1ccc(C(=O)N2CCC(C(=O)NCc3ccncc3)CC2)cc1 | 110% (inactive) | 95.6% (inactive) | 88.8% (inactive) | -5.45% (inactive) | 94.3% | 88.8% | -3.2% (inactive) | -8.18% (inactive)
CC(=O)SCCC(=O)Nc1ccccc1 | 88% (inactive) | 87.2% (inactive) | 92.5% (inactive) | 5.22% (inactive) | 87.3% | 92.5% | -7.12% (inactive) | 0.81% (inactive)
